Data taken from paper PMC3328361 (The Journal of Experimental Medicine, 2012).

Columns and labels:
[1] = Time-dependent degradation of ONOO^− monitored by UV-visible spectroscopy; assay type: biochemical; conditions: Cu^II(atsm) at 10 µM; ONOO^− in high pH solution (alone 53 ± 3 min)
[2] = target: T1, α-synuclein (Homo sapiens, UniProt P37840); assay: 2D [1H,15N] HSQC NMR titration of 15N-labeled α-synuclein; assay type: binding; conditions: increasing concentrations titrated in
[3] = target: T1, α-synuclein; assay: α-Synuclein amyloid fibril formation; assay type: biochemical; conditions: unpublished data
[4] = tested on: differentiated SH-SY5Y cells; assay: MTS cell viability, SIN-1–induced toxicity; assay type: cell-based, human; conditions: added to cell culture 5 min after SIN-1; unpublished data
[5] = tested on: differentiated SH-SY5Y cells; assay: 3-NT levels in cell media by ELISA after SIN-1; assay type: cell-based, human; conditions: 40 µM pretreatment before SIN-1
In short: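 Human SH-SY5Y cells were differentiated with 10 µM retinoic acid in 1.5% FCS medium for 3 d, then given fresh medium for another 3 d. Cells were preincubated with test compound (10, 20, 40 µM) for 5 min, then exposed to 3 mM SIN-1 for 90 min. Media were coated in pH 9.6 carbonate buffer for ELISA at 22°C: rabbit […] 1:2000, HRP secondary, TMB, A450.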

[6] = Rat pharmacokinetic study; assay type: in vivo, Sprague Dawley rats
In short: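 Fasted male Sprague Dawley rats (6–8 wk, ~280 g) received 20 mg/kg by oral gavage as a 6 mg/ml suspension (n = 3). Another group (n = 3) got 5 mg/kg by i.v. jugular-cannula infusion at 0.05 ml/min, as a 3 mg/ml solution in 20% DMSO/80% propylene glycol. Serial blood was taken to 24 h; plasma was acetonitrile-precipitated and analysed by LC-MS.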

[7] = Mouse pharmacokinetic and brain uptake study; assay type: in vivo, C57BL/6 mice
In short: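 Male C57BL/6 mice, 11 wk old, got a single 30 mg/kg oral gavage dose (7.5 mg/ml suspension in standard suspension vehicle). Plasma and brain were sampled at time points up to 24 h, n = 3 per point, under pentobarbitone anaesthesia. Samples were acetonitrile-precipitated and quantified against matrix-matched standards. Quantitation limits: 5 ng/ml plasma, 10 ng/g brain. Brain/plasma ratio taken from AUC0-6h.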

[8] = tested on: MPTP-lesioned C57BL/6 mice; assay: Stereological SNpc neuron counts, MPTP-lesioned wild-type mice; assay type: in vivo; conditions: for increase in number of SNpc neurons vs vehicle-treated MPTP-lesioned mice: started 1 d after lesion, 20 d
[9] = tested on: 6-OHDA-lesioned C57BL/6 mice; assay: Stereological SNpc neuron counts, 6-OHDA-lesioned mice; assay type: in vivo; conditions: 30 mg/kg, started 3 d after 6-OHDA lesion, 20 d
In short: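 6-OHDA lesion in the right substantia nigra of 2-mo-old C57BL/6 mice; dosing started 3 d post-lesion. Mice were perfused with cold PBS. The right hemisphere was fixed overnight in 4% paraformaldehyde in 0.1 M phosphate buffer at 4°C. Nissl-stained SNpc neurons were counted stereologically with an unbiased 45 µm × 35 µm counting frame.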

[10] = tested on: hA53T α-synuclein tg mice; assay: Stereological nigral cell counts, hA53T α-synuclein tg mice; assay type: in vivo; conditions: 30 mg/kg, 20 d
In short: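 hA53T α-synuclein tg mice and C57BL/6 x C3H background controls, 7 mo old, equal sexes, received 30 mg/kg test compound or suspension vehicle by oral gavage for 20 d. The right hemisphere of PBS-perfused brains was fixed overnight in 4% paraformaldehyde at 4°C. Nissl-stained nigral neurons were counted stereologically using a 45 µm × 35 µm unbiased counting frame.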

[11] = tested on: hA53T tg mice lesioned with MPTP; assay: Stereological SNpc neuron counts, MPTP-lesioned hA53T tg mice; assay type: in vivo; conditions: 30 mg/kg
In short: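 MPTP was given i.p. as four 10 mg/kg doses at 2-h intervals. Groups: 4-mo-old female C57BL/6 mice and 7-mo-old hA53T α-synuclein tg mice, equal sexes. From 1 d post-lesion, mice got 15 or 30 mg/kg test compound or suspension vehicle by oral gavage for […]; saline sham-lesioned controls got vehicle. Perfused brains, right hemisphere fixed in 4% paraformaldehyde; Nissl-stained SNpc counted stereologically (45 × 35 µm frame).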

[12] = tested on: MPTP-lesioned C57BL/6 mice; assay: Pole test, MPTP-lesioned wild-type mice; assay type: in vivo
In short: (§1)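 Oral gavage of 15 or 30 mg/kg test compound or suspension vehicle began 1 d post-lesion. Saline sham-lesioned controls received vehicle. Pole test (Tturn, Ttotal) was run after 19 d of treatment.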

[13] = tested on: hA53T α-synuclein tg mice; assay: Pole test, hA53T α-synuclein tg mice; assay type: in vivo; conditions: 30 mg/kg
[14] = tested on: hA53T tg mice lesioned with MPTP; assay: Pole test, MPTP-lesioned hA53T tg mice; assay type: in vivo
In short: as §1

[15] = tested on: 6-OHDA-lesioned C57BL/6 mice; assay: Amphetamine-induced rotation, 6-OHDA model; assay type: in vivo; conditions: 30 mg/kg, 6-OHDA-lesioned mice
In short: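 Partial 6-OHDA lesion: 2 µl injected into the right substantia nigra of 2-mo-old C57BL/6 mice, 3.0 mm AP, 1.1 mm lateral, 4.7 mm DV from bregma. Amphetamine-induced rotation was tested 3 d post-lesion, before dosing, to confirm lesion size. Mice were randomised to test compound or vehicle for 18 d, then rotation was retested.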

[16] = tested on: TH; assay: TH levels in SNpc of MPTP-lesioned mice; assay type: in vivo
In short: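 MPTP lesion: four i.p. doses of 10 mg/kg at 2-h intervals; 15 or 30 mg/kg oral gavage from the next day. For TH immunostaining, 30 µm coronal SNpc sections were post-fixed in 4% PFA and boiled in citrate buffer (pH 6.0). They were blocked with normal goat serum and incubated overnight at room temperature with rabbit anti-TH 1:3000, then HRP secondary for 2 h and DAB. Western blots were normalised to GAPDH or β-actin.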

[17] = tested on: MPTP-lesioned mice; assay: Dopamine measurement of mouse striatum; assay type: in vivo; conditions: 30 mg/kg
In short: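 MPTP lesion: four i.p. doses of 10 mg/kg at 2-h intervals. Starting the next day, mice received 30 mg/kg test compound or suspension vehicle by oral gavage. Right striatum was homogenised by pulse sonication in 0.4 M perchloric acid with 0.15% sodium metabisulfite and 0.05% EDTA disodium salt for dopamine measurement.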

[18] = tested on: VMAT2; assay: VMAT2 levels in MPTP-lesioned mice; assay type: in vivo; conditions: for increase in VMAT2 levels: 3–4-mo-old MPTP-lesioned mice
In short: (§2)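 MPTP lesion: four i.p. doses of 10 mg/kg at 2-h intervals. Test compound (15 or 30 mg/kg) or vehicle was given by oral gavage from the next day for 21 d. Brain homogenate (~20 µg) was reduced, heated to 90°C for 5 min, run on 10% SDS-PAGE and blotted to nitrocellulose. Densitometry was normalised to GAPDH or β-actin and expressed as percentage of vehicle.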

[19] = tested on: VMAT2; assay: VMAT2 microPET imaging with 18F-AV133, MPTP-lesioned 18-mo-old mice; assay type: in vivo; conditions: 18 mo MPTP-lesioned mice, 30 mg/kg
In short: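 Female B6C3H x HeJ mice, 18 mo old, had baseline VMAT2 microPET: 500 µCi 18F-AV-133 by tail vein, imaged for 30 min. They were then lesioned with 4 × 10 mg/kg MPTP. Treatment at 30 mg/kg or vehicle began the following day and ran 21 d, after which microPET imaging was repeated.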

[20] = tested on: α-synuclein; assay: α-Synuclein levels in SNpc, MPTP-lesioned wild-type mice; assay type: in vivo
In short: as §2

[21] = tested on: α-synuclein; assay: α-Synuclein levels in SNpc, MPTP-lesioned hA53T α-synuclein tg mice; assay type: in vivo
In short: as §2

[22] = tested on: α-synuclein; assay: α-Synuclein levels, hA53T α-synuclein tg mice not MPTP-lesioned; assay type: in vivo; conditions: unpublished data
[23] = tested on: SNCA; assay: SNCA gene expression by qPCR, MPTP-lesioned WT mice; assay type: in vivo
[24] = tested on: hA53T α-synuclein tg mice; assay: Novel object recognition; assay type: in vivo; conditions: 30 mg/kg for 20 d
In short: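 hA53T α-synuclein tg mice, 7 mo old, equal sexes, received 30 mg/kg test compound or vehicle by oral gavage for 20 d. Novel object test with Lego blocks: 10-min training with two objects, 1-h delay, then one familiar object replaced by a novel 1.5 × 1.5 × 2.0 cm object. Index = time with novel object / time with familiar object.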

[25] = tested on: hA53T α-synuclein tg mice; assay: Y-maze test, hA53T tg mice; assay type: in vivo; conditions: 30 mg/kg, vehicle-treated 30%
[26] = tested on: synaptophysin; assay: Synaptophysin levels in striatum of hA53T tg mice; assay type: in vivo; conditions: 30 mg/kg
In short: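 hA53T tg mice, 7 mo old, were given 30 mg/kg or vehicle by oral gavage for 20 d. Striatal homogenate (~20 µg) was reduced with β-mercaptoethanol, heated to 90°C for 5 min, run on 10% SDS-PAGE and blotted to nitrocellulose. Synaptophysin densitometry was normalised to GAPDH or β-actin and expressed as percentage of vehicle.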

[27] = Overt toxicity observation in animal studies; assay type: in vivo; conditions: studies of this paper and a longer term 12-mo trial in wild-type animals
[28] = tested on: low copy mice overexpressing human G93A SOD1; conditions: ref Soon et al., 2011, cited from earlier work
[29] = single oral 20 mg/kg, male Sprague Dawley rats
[30] = single oral 30 mg/kg, C57BL/6 mice

CN=C([S-])N/N=C(C)/C(C)=N/NC([S-])=NC.[Cu+2] [Cu^II(atsm), copper(II)diacetylbis(N(4)-methylthiosemicarbazonato)]
ONOO^− half-life [1]: ~0.193 ± 0.0083 h
direct interaction between α-synuclein and compound (HSQC spectra) [2]: no direct interaction
inhibition of formation of α-synuclein fibrils [3]: did not inhibit the formation of α-synuclein fibrils
protective effect in posttreatment paradigm [4]: no protective effect was observed
reduction in nitrotyrosine (3-NT) levels [5]: 51%
apparent oral bioavailability ([6]; oral 20 mg/kg vs intravenous 5 mg/kg, rats): 53 ± 5%
Tmax [6, 29]: 10 h
elimination half-life [6, 29]: 3.1 ± 0.4 h
Cmax ([6]; single oral 20 mg/kg, male Sprague Dawley rats, plasma): 488.1 ± 67.0 ng/mL
maximum concentration of the compound in the brain ([7]; based on Cmax levels, oral 30 mg/kg mice): ~0.6 µM
brain Cmax [7, 30]: 198 ± 61 ng/mL
brain Tmax [7, 30]: 2 h
brain/plasma ratio (AUC0-6h) [7, 30]: 0.32
plasma Cmax [7, 30]: 591 ± 203 ng/mL
plasma Tmax [7, 30]: 1 h
apparent elimination half-life ([7]; single oral 30 mg/kg, C57BL/6 mice, plasma): ~3.3 h
increase in number of SNpc neurons vs vehicle-treated MPTP-lesioned mice ([8]; 15 mg/kg oral gavage): 43%
increase in number of SNpc neurons vs vehicle-treated MPTP-lesioned mice ([8]; 30 mg/kg oral gavage): 61%
effect on cell numbers of nonlesioned wild-type mice ([8]; nonlesioned wild-type mice): no effect
increase in number of SNpc dopaminergic neurons [9]: 26%
increase in total nigral cells [10]: 14%
increase of SNpc neurons [11]: 15%
decrease of Tturn and Ttotal times ([12]; 15 mg/kg): did not reach statistical significance
faster Ttotal (pole test) vs MPTP-lesioned vehicle ([12]; 30 mg/kg): 2.2 s
faster Tturn (pole test) vs MPTP-lesioned vehicle ([12]; 30 mg/kg): 1.5 s
effect on motor performance of nonlesioned wild-type mice ([12]; nonlesioned wild-type mice): no effect
improvement in Ttotal times [13]: not statistically significant
Tturn (pole test) ([13]; vehicle 3.9 ± 0.5 s): 1.1 ± 0.3 s
improvement in Ttotal [14]: 37%
improvement in Tturn [14]: 49%
Tturn (pole test) ([14]; vehicle 2.4 ± 0.4 s): 1.2 ± 0.1 s
Ttotal (pole test) ([14]; vehicle 6.1 ± 0.8 s): 3.9 ± 0.2 s
reduction in amphetamine-induced rotational behavior vs controls [15]: 45%
TH mRNA transcript levels (qPCR, SNpc) [16]: rescued
increase in TH levels (Western blot) ([16]; 15 mg/kg): 42%
increase in TH levels (Western blot) ([16]; 30 mg/kg): 45%
immunostaining of TH in SNpc ([16]; either 15 or 30 mg/kg): increased immunostaining
increase in dopamine levels vs untreated MPTP-lesioned animals [17]: 122%
increase in VMAT2 levels ([18]; 15 mg/kg): 13%
increase in VMAT2 levels ([18]; 30 mg/kg): 12%
VMAT2 transcripts (qPCR, SNpc) ([18]; MPTP-lesioned animals): levels were restored to those similar to the wild-type animals
increase in VMAT2 protein levels in striatum (Western blot) ([18]; older (18 mo) MPTP-lesioned mice): 60%
increase in 18F-AV133 ligand binding vs vehicle control lesioned mice [19]: 142%
α-synuclein dimers, % of control-treated [20]: 76%
α-synuclein monomer levels [20]: no changes
reduction in α-synuclein monomer levels ([21]; MPTP-lesioned hA53T tg mice): 12%
α-synuclein dimers, % of control-treated ([21]; MPTP-lesioned hA53T α-synuclein tg mice): 83%
α-synuclein levels vs vehicle treatment [22]: did not lead to any significant differences
SNCA gene regulation (qPCR) [23]: recovered to levels of unlesioned WT mice
increase in interactions with the novel object vs vehicle-treated mice [24]: 73%
mean novel arm entries (Y-maze) [25]: 42%
increase in synaptophysin levels vs vehicle-treated tg mice [26]: 31%
overt toxicity [27]: No overt toxicity
motor phenotype in ALS tg mouse model ([28]; pre- and postsymptomatic treatment regimes): successful in rescuing the motor phenotype
survival in ALS tg mouse model [28]: increased survival rates
